Results as given in ChEMBL document CHEMBL3271961, “Dibenztroponeacetic and -propionic acids. Potent new antiinflammatory agents” (1977).

These molecules were tested on Rattus norvegicus (assay: Antiinflammatory activity in rat assessed as inhibition of carrageenan-induced paw edema administered into pad of right hind paw 1 hr before carrageenan challenge measured after 4 hrs relative to phenylbutazone). Settings: in the assay text read “administered po” for “administered into pad of right hind paw”.
Format: functional
Procedure, shortened: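 Female rats, 80-90 g, gavaged with test material in 1 mL aqueous vehicle. One hour later, 0.05 mL of 1% carrageenan in 0.9% NaCl injected into the right hind paw pad. Rats killed 4 h after dosing. Both hind paws weighed, and the percent weight increase of the inflamed paw calculated. Six rats per group. Phenylbutazone standard usually at 3.6, 11 and 33 mg/kg.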
For `CC(C(=O)O)c1ccc2c(=O)c3ccccc3ccc2c1` (racemic), the Ratio was 44. Molecule `COC(=O)C(C)c1ccc2c(=O)c3ccccc3ccc2c1` (racemic) has a Ratio of 11. `CC(C(=O)O)c1ccc2c(=O)c3ccccc3ccc2c1` (single isomer, unassigned; (+)) showed a Ratio of 68. Work on `CC(C)CCOC(=O)C(C)c1ccc2c(=O)c3ccccc3ccc2c1` (racemic) yielded a Ratio of 6. `CCN(CC)CCOC(=O)C(C)c1ccc2c(=O)c3ccccc3ccc2c1.Cl` (racemic) showed a Ratio of 14. In the case of `CCCCCCCCCCCCOC(=O)C(C)c1ccc2c(=O)c3ccccc3ccc2c1` (racemic), the Ratio is reported as 15. For `CCCCCCCCCCCCCCCCCCCCOC(=O)C(C)c1ccc2c(=O)c3ccccc3ccc2c1` (racemic), the Ratio was “<=1”. In the case of `CC(C(=O)OCCN1CCCCC1)c1ccc2c(=O)c3ccccc3ccc2c1` (racemic), the Ratio is reported as 15. `CC(O)(C(=O)O)c1ccc2c(=O)c3ccccc3ccc2c1` (racemic) was tested, and the Ratio was <0.5. `CC(C(=O)[O-])c1ccc2c(=O)c3ccccc3ccc2c1.[Na+]` (stereo not drawn) gave a Ratio of 62. `COC(=O)C(C)c1ccc2c(=O)c3ccccc3ccc2c1` (stereo not drawn) was tested, and the Ratio was 15. Molecule `CC(C(=O)OCCN(C)C)c1ccc2c(=O)c3ccccc3ccc2c1` (single isomer, unassigned; (+)) has a Ratio of 45. `CC(C(=O)OCCN1CCOCC1)c1ccc2c(=O)c3ccccc3ccc2c1.Cl` (racemic) showed a Ratio of 9. In the case of `CCC(C(=O)O)c1ccc2c(=O)c3ccccc3ccc2c1` (racemic), the Ratio is reported as 7. For `CC(C)(C(=O)O)c1ccc2c(=O)c3ccccc3ccc2c1`, the Ratio was 0.5. With `CC(C(=O)O)c1ccc2c(=O)c3ccccc3ccc2c1` (single isomer, unassigned; (-)) the Ratio was 1.5. `CC(C(=O)OCCCCN(C)C)c1ccc2c(=O)c3ccccc3ccc2c1` (racemic) gave a Ratio of 7. For `C=C(C(=O)O)c1ccc2c(=O)c3ccccc3ccc2c1`, the Ratio was 4. `CCN(C)CCOC(=O)C(C)c1ccc2c(=O)c3ccccc3ccc2c1` (racemic) gave a Ratio of 20. `COC(=O)Cc1ccc2c(=O)c3ccccc3ccc2c1` was tested, and the Ratio was 3. Work on `CC(C(=O)OCCN(C)C)c1ccc2c(=O)c3ccccc3ccc2c1` (racemic) yielded a Ratio of 30. `O=C(O)Cc1ccc2c(=O)c3ccccc3ccc2c1` gave a Ratio of 6.

The molecules below were run on Mus musculus (assay: Analgesic activity in po dosed mouse assessed as inhibition of phenylquinone-induced writhing measured up to 10 mins relative to aspirin). Settings: not given.
Format: functional
Procedure, shortened: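 Male mice, 18-20 g, dosed orally in aqueous vehicle at time zero. Writhing induced 20 min later by ip injection of 0.25 mL 0.02% phenylquinone, then counted over the next 10 min. Groups of usually 8-10 mice. Aspirin standard given at 16.5, 50 and 150 mg/kg. Relative potency determined graphically or by Finney's methods.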
For `CC(C(=O)O)c1ccc2c(=O)c3ccccc3ccc2c1` (racemic), the Ratio was 12. Molecule `COC(=O)C(C)c1ccc2c(=O)c3ccccc3ccc2c1` (racemic) has a Ratio of 2. `CC(C(=O)O)c1ccc2c(=O)c3ccccc3ccc2c1` (single isomer, unassigned; (+)) gave a Ratio of 20. Molecule `CC(C)CCOC(=O)C(C)c1ccc2c(=O)c3ccccc3ccc2c1` (racemic) has a Ratio of 1.7. Molecule `CCN(CC)CCOC(=O)C(C)c1ccc2c(=O)c3ccccc3ccc2c1.Cl` (racemic) has a Ratio of 10. With `CCCCCCCCCCCCOC(=O)C(C)c1ccc2c(=O)c3ccccc3ccc2c1` (racemic) the Ratio was <0.5. For `CCCCCCCCCCCCCCCCCCCCOC(=O)C(C)c1ccc2c(=O)c3ccccc3ccc2c1` (racemic), the Ratio was <0.5. For `CC(C(=O)OCCN1CCCCC1)c1ccc2c(=O)c3ccccc3ccc2c1` (racemic), the Ratio was <2. For `CC(O)(C(=O)O)c1ccc2c(=O)c3ccccc3ccc2c1` (racemic), the Ratio was 1.5. For `CC(C(=O)OCCN1CCOCC1)c1ccc2c(=O)c3ccccc3ccc2c1.Cl` (racemic), the Ratio was <1. `CCC(C(=O)O)c1ccc2c(=O)c3ccccc3ccc2c1` (racemic) was tested, and the Ratio was 2. For `CC(C(=O)O)c1ccc2c(=O)c3ccccc3ccc2c1` (single isomer, unassigned; (-)), the Ratio was 1.5. In the case of `CC(C(=O)OCCCCN(C)C)c1ccc2c(=O)c3ccccc3ccc2c1` (racemic), the Ratio is reported as <3. Molecule `C=C(C(=O)O)c1ccc2c(=O)c3ccccc3ccc2c1` has a Ratio of 1. `CCN(C)CCOC(=O)C(C)c1ccc2c(=O)c3ccccc3ccc2c1` (racemic) was tested, and the Ratio was <2. `COC(=O)Cc1ccc2c(=O)c3ccccc3ccc2c1` was tested, and the Ratio was <1. `CC(C(=O)OCCN(C)C)c1ccc2c(=O)c3ccccc3ccc2c1` (racemic) gave a Ratio of 7. `O=C(O)Cc1ccc2c(=O)c3ccccc3ccc2c1` was tested, and the Ratio was 2.

What follows are molecules tested on Rattus norvegicus (assay: Antiinflammatory activity in po dosed rat assessed as inhibition of carrageenan immersed cotton pellet-induced granuloma administered daily once for 7 days measured one day after last dose relative to indomethacin). Settings: not given.
Format: functional
Procedure, shortened: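 Two 50-mg cotton pellets, soaked 24 h in 1% carrageenan, dried, then dipped in 1% penicillin G/1% streptomycin, implanted sc dorso-lumbar in 180-200 g rats (one sex per test). Daily oral dosing for 7 days. Next day, pellets with granulomas removed, dried 24 h at 100 °C, weighed. Usually nine rats/group. Indomethacin standard at 0.5, 1, 2, 4 mg/kg/day.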
`O=C(O)Cc1ccc2c(=O)c3ccccc3ccc2c1` showed a Ratio of 0.1.

What follows are molecules tested on Rattus norvegicus (assay: Antiarthritic activity in po dosed rat assessed as inhibition of adjuvant-induced arthritis administered twice daily for 17 days measured on day 18 relative to indomethacin). Settings: not given.
Molecule `COC(=O)C(C)c1ccc2c(=O)c3ccccc3ccc2c1` (stereo not drawn) has a Ratio of 2. `O=C(O)Cc1ccc2c(=O)c3ccccc3ccc2c1` was tested, and the Ratio was 0.1.
